Assays:
L1210 [1] = test: Compound was determined for spermidine (SPD) level in L1210 cells after treatment at a concentration of 100 uM and expressed as percent compound found in untreated controls.; assay type: functional, Mus musculus
L1210 [2] = test: Compound was tested for the growth inhibition of murine L1210 cell at a duration of 96 h; assay type: functional, cell-based; settings: Mus musculus, L1210, 96 h
Outline: (§1)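 Log-phase suspension cultures of murine L1210 cells (0.5–1.0 × 10^5 cells/mL) were grown in RPMI-1640 with 10% FBS and 1 mM aminoguanidine at 37 °C and 5% CO2. Cells were treated, reseeded and counted to give percent of control growth. IC50 is the concentration reducing growth to 50% of control after 48 or 96 h, as the mean of at least two experiments.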

L1210 [3] = test: Compound was determined for putrescine (PUT) level in murine L1210 cells after treatment at a concentration of 100 uM and expressed as percent compound found in untreated controls.; assay type: functional, Mus musculus
[4] = target: T1, S-adenosylmethionine decarboxylase proenzyme 1 (Mus musculus) (UniProt P0DMN7); test: Compound was tested for the enzyme activity against S-Adenosyl-methionine decarboxylase in murine L1210 cells and expressed as percent compound found in untreated controls.; assay type: cell-based
T1 sequence (whole entry): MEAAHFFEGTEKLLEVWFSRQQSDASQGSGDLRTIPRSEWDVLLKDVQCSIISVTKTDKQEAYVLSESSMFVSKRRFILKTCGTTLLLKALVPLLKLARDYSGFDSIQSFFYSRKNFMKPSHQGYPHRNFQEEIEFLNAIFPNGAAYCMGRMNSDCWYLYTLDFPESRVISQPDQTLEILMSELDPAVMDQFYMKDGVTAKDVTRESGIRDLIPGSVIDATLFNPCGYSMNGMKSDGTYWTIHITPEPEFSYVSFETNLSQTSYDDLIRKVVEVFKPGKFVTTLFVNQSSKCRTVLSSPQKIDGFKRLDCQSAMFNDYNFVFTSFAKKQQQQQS
Outline: (§2)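 L1210 cells were treated at 1 µM for 6 h. AdoMetDC activity was measured as 14CO2 released from [14C]carboxyl-labeled S-adenosyl-L-methionine and expressed as percent of untreated control. Controls were untreated cells and 1 µM DEHSPM-treated cells. Results are the mean of at least three experiments.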

L1210 [5] = test: Compound was tested for the growth inhibition of murine L1210 cell at a duration of 48 h; assay type: functional, cell-based; settings: Mus musculus, L1210, 48 h; outline: as §1
[6] = target: Diamine acetyltransferase 1 (Mus musculus) (UniProt P48026); test: Compound was tested for the enzyme activity against Spermidine/spermine N1-acetyl transferase (SSAT) in murine L1210 cells and expressed as percent compound found in untreated controls.; assay type: cell-based
Chain of Diamine acetyltransferase 1 (Mus musculus) (P48026 whole entry): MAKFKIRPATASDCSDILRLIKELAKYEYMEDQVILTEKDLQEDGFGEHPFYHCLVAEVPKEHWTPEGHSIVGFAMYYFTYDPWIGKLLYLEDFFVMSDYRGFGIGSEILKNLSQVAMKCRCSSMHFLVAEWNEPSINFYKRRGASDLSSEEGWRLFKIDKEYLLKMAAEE
Outline: (§3)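 L1210 cells were treated for 48 h at 10 µM, or at 0.2 µM for the conjugate. SSAT activity was measured as [14C]N1-acetylspermidine formed from spermidine and [14C]acetyl-CoA, expressed as percent of untreated control. The positive control was 2 µM DENSPM. Results are the mean of at least three experiments.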

[7] = Compound was tested for the inhibition of spermidine transporter by using [3H]SPD transport in murine L1210 cell; assay type: functional, cell-based, Mus musculus
Outline: (§4)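 L1210 cell suspensions were incubated in culture medium with [3H]spermidine, either alone or with graduated concentrations of competitor. Cells were pelleted, washed, digested, neutralized and scintillation-counted. Ki was derived from Lineweaver–Burk plots assuming competitive inhibition against spermidine, as the mean of two to three experiments.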

[8] = target: T2, Ornithine decarboxylase (Mus musculus) (UniProt P00860); test: Compound was tested for the enzyme activity against ornithine decarboxylase (ODC) in murine L1210 cells and expressed as percent compound found in untreated controls.; assay type: cell-based
T2 sequence (whole entry): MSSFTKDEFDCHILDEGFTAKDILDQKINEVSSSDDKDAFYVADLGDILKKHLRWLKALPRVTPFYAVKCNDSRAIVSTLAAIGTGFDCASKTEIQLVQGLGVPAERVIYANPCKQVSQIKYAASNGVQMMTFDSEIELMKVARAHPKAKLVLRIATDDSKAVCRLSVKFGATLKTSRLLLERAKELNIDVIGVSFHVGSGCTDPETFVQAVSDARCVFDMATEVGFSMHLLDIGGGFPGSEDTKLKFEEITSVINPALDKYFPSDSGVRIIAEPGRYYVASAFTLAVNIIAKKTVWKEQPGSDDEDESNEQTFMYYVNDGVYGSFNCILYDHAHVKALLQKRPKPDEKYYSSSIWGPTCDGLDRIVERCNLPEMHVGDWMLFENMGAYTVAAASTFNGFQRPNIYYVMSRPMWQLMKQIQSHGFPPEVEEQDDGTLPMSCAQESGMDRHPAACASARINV
Outline: (§5)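 L1210 cells were treated at 1 µM for 4 h. ODC activity was measured as 14CO2 released from [14C]carboxyl-labeled L-ornithine and expressed as percent of untreated control. Controls were untreated cells and 1 µM DEHSPM-treated cells. Results are the mean of at least three experiments.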

L1210 [9] = test: Compound was determined for spermine (SPM) level in murine L1210 cells after treatment at a concentration of 100 uM and expressed as percent compound found in untreated controls.; assay type: functional, Mus musculus
[10] = target: T1, S-adenosylmethionine decarboxylase proenzyme 1 (Mus musculus); test: Compound was tested for the enzyme activity against S-Adenosyl-methionine decarboxylase in L1210 cells and expressed as percent compound found in untreated controls.; assay type: cell-based; outline: as §2
L1210 [11] = test: Compound was determined for spermine (SPM) level in L1210 cells after treatment at a concentration of 100 uM and expressed as percent compound found in untreated controls.; assay type: functional, Mus musculus
[12] = target: T2, Ornithine decarboxylase (Mus musculus); test: Compound was tested for the enzyme activity against ornithine decarboxylase (ODC) in L1210 cells and expressed as percent compound found in untreated controls.; assay type: cell-based; outline: as §5
L1210 [13] = test: Compound was tested for the growth inhibition of L1210 cell at a duration of 48 h; assay type: functional, cell-based; settings: Mus musculus, L1210, 48 h
[14] = target: Diamine acetyltransferase 1 (Mus musculus) (UniProt P48026); test: Compound was tested for the enzyme activity against Spermidine/spermine N1-acetyl transferase (SSAT) in L1210 cells and expressed as percent compound found in untreated controls.; assay type: cell-based; outline: as §3
L1210 [15] = test: Compound was determined for putrescine (PUT) level in L1210 cells after treatment at a concentration of 100 uM and expressed as percent compound found in untreated controls.; assay type: functional, Mus musculus
[16] = Compound was tested for the inhibition of spermidine transporter by using [3H]SPD transport in L1210 cell; assay type: functional, cell-based, Mus musculus; outline: as §4
L1210 [17] = test: Compound was determined for putrescine (PUT) level in L1210 cells after treatment at a concentration of 0.2 uM and expressed as percent compound found in untreated controls.; assay type: functional, Mus musculus
Outline: (§6)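 L1210 cells in RPMI-1640 with 10% FBS, HEPES-MOPS, 1 mM glutamine and 1 mM aminoguanidine were exposed to 0.2 µM during log growth for 48 h. Cells were washed three times in ice-cold incomplete medium, extracted with 0.6 N perchloric acid and freeze-fractured three times. Putrescine, spermidine and spermine were measured by HPLC and expressed as percent of untreated control.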

L1210 [18] = test: Compound was tested for the growth inhibition of L1210 cell at a duration of 96 h; assay type: functional, cell-based; settings: Mus musculus, L1210, 96 h
L1210 [19] = test: Compound was determined for spermidine (SPD) level in L1210 cells after treatment at a concentration of 0.2 uM and expressed as percent compound found in untreated controls.; assay type: functional, Mus musculus; outline: as §6
L1210 [20] = test: Compound was determined for spermine (SPM) level in L1210 cells after treatment at a concentration of 0.2 uM and expressed as percent compound found in untreated controls.; assay type: functional, Mus musculus; outline: as §6
L1210 [21] = test: Compound was determined for spermine (SPM) level in L1210 cells after treatment at a concentration of 50 uM and expressed as percent compound found in untreated controls.; assay type: functional, Mus musculus
Outline: (§7)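 Murine L1210 leukaemia cells, kept in log-phase suspension in RPMI-1640 with 10% FBS, 1 mM glutamine and 1 mM aminoguanidine at 37 °C, 5% CO2, were treated at 50 μM for 48 h. Cells were washed three times in ice-cold incomplete medium, extracted with 0.6 N perchloric acid and freeze-fractured. Putrescine, spermidine and spermine were then measured by HPLC and expressed as percent of untreated control.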

L1210 [22] = test: Compound was determined for spermidine (SPD) level in L1210 cells after treatment at a concentration of 50 uM and expressed as percent compound found in untreated controls.; assay type: functional, Mus musculus; outline: as §7
L1210 [23] = test: Compound was determined for putrescine (PUT) level in L1210 cells after treatment at a concentration of 50 uM and expressed as percent compound found in untreated controls.; assay type: functional, Mus musculus; outline: as §7

SMILES: CC(=O)NCCCNCCCCNCCCN
- Activity (L1210 [1]): 71%
- IC50 (L1210 [2]): > 100 µM
- Activity (L1210 [3]): 24%
- Activity [4]: 86%
- IC50 (L1210 [5]): > 100 µM
- Activity [6]: 180%
- Ki [7]: 10 µM
- Activity [8]: 25%
- Activity (L1210 [9]): 111%

SMILES: CCCNCCCCNCCCN
- Activity [10]: 64%
- Activity (L1210 [11]): 103%
- Activity [12]: 14%
- IC50 (L1210 [13]): > 100 µM
- Activity (L1210 [1]): 33%
- Activity [14]: 500%
- Activity (L1210 [15]): 0%
- Ki [16]: 8.5 µM

SMILES: Cc1c(O)c(=O)ccn1CCCNCCCCNCCCN
- Activity (L1210 [17]): 33%
- Activity [10]: 77%
- Activity [12]: 20%
- Activity [14]: 275%
- IC50 (L1210 [18]): 200 nM
- Activity (L1210 [19]): 64%
- Ki [16]: 3.7 µM
- Activity (L1210 [20]): 139%

SMILES: CCNCCCNCCCCNCCCN
- Activity [14]: 150%

SMILES: Cc1c(O)c(=O)ccn1C [DEFERIPRONE]
- Activity (L1210 [21]): 127%
- Activity [10]: 120%
- Activity [12]: 114%
- Activity (L1210 [22]): 117%
- Activity [14]: 108%
- Ki [16]: > 500 µM
- Activity (L1210 [23]): 104%

— ChEMBL document CHEMBL1145926, “Polyamine-iron chelator conjugate” (J Med Chem, 2003)
